Compounds with a hit are over-represented: about 2.9% of the library has one in this group of screens.
KLK7 zymogen act: proKLK7 (human) activation, primary screen. P49862. purified proKLK7, EDANS-DABCYL substrate fluorescence; 100% is mature enzyme control, 0% vehicle. activation, % at 7 µM. 370,000 tested, 0.9% active. AID 652039;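 active = activation above the mean of all tested compounds plus 3 SD, computed per campaign excluding outliers beyond control limits, cut at about 13% in these data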
Target sequence (P49862 whole entry, looked up): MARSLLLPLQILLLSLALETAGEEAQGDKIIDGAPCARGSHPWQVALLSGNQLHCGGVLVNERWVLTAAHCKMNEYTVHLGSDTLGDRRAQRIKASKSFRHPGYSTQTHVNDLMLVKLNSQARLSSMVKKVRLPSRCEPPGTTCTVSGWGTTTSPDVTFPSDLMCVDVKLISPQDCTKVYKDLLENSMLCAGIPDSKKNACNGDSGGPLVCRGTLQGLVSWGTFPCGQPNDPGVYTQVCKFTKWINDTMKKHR
Runt-CBFb FRET: inhibitors of human RUNX1 Runt domain binding to CBFb | inhibition, % at 20 µM | 220,000 tested, 0.46% active | Cerulean-Runt/Venus-CBFb FRET ratio 530/480, 1 h | Q01196+Q13951;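 active = inhibition over about 50% at 20 µM in the single-dose screen, limit read from the data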;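 also: 0% = DMSO wells and 100% = excess unlabeled CBFb competitor control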
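Reagent – Venus-CBFb binding partner, 100 nM · Assay system – Cerulean-tagged RUNX1 Runt domain (FRET donor) fusion protein · Input – 100 nM per protein · Incubation – two 1 h room-temperature incubations shielded from light · Measured by – FRET fluorescence · Medium – Tris buffer pH 7.5 with salts and BSA · Benchmarks – unlabeled CBFb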
AI-2 QS modul: Vibrio harveyi AI-2 quorum sensing modulation | Vibrio harveyi JMH597 AI-2 luminescence/OD600 ratio, 9 h; hits give low values; strain lacks LuxN and CqsS sensors; 0 = neutral-control median | activity change, % at 7.5 µM | 300,000 tested, 0.4% active; in the data active = activity change below about -75%, passing the limit was not always enough; inconclusive = no clear call, values can overlap the other calls;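 also: luminescence divided by OD600 gain over 9 h not by final OD600 alone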
Runt-SMMHC FRET: Runt domain-CBFb-SMMHC interaction inhibition | 220,000 tested, 0.74% active | inhibition, % at 20 µM | Q01196+Q13951 | Cerulean-Runt/Venus-CBFb-SMMHC FRET ratio 530/480, 1 h;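 active = mean inhibition across duplicate retests at 20 µM reaching about 50%, limit read from the data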;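 also: 0% = DMSO wells and 100% = wells with excess untagged CBFb-SMMHC; inhibitors lower the FRET ratio by blocking Runt binding to CBFb-SMMHC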
Wee1 stabilizer: inhibitors of human Wee1 degradation; P30291; HeLa Luc-Wee1K328M stability, luciferase luminescence; 100% = proteasome inhibitor MG132 effect; reporter increase, % at 5 µM; 220,000 tested, 1.2% active; AID 1321;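 active = activation above the mean of all tested compounds plus 3 SD, set per screening run, cut at about 8.8% in these data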;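 also: cells exposed to compound for 20 h before luminescence read; 0% = DMSO alone and 100% = MG132 at 30 µM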
RanGTP-Impb inh: disruptors of Ran-importin-beta complex formation – biochemical, FRET, CFP-Ran, YFP-importin-beta, homogeneous, primary screen. 300,000 tested, 1.1% active. inhibition, % (no concentration beside the values). cell-free CFP-Ran/YFP-importin-beta FRET ratio;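 active = more than half of the replicate wells show a fall in the fluorescence ratio signal beyond about 16%, limit read from the data, passing the limit was not always enough; inconclusive = exactly half of the replicate wells pass the set limit; inactive = fewer than half of replicates pass the limit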;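 also: 0% = DMSO wells and 100% = Ran loaded with GDP instead of GTP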
The depositor's hits bear a star; ? = inconclusive; . = no result given; + = active, no number; ! = not active in a repeat.

SMILES	KLK7 zymogen act	Runt-CBFb FRET	AI-2 QS modul	Runt-SMMHC FRET	Wee1 stabilizer	RanGTP-Impb inh
CCN1Cc2nnn(Cc3ccccc3)c2-c2cc(N3CCCC3)ccc2S1(=O)=O	-1	.	.	.	.	.
O=C(O)c1ccccc1-c1nc2ccccc2[nH]1	0	0	6	0	3	8
O=C(Nc1nc2c(s1)COc1ccccc1-2)c1cccs1	1	0	20	0	-2	3
Cc1cccnc1NC(=O)CCNC(=O)c1ccc(Br)cc1	-1	.	12	.	.	2
COc1cccc(CNC(=O)c2cnc(-c3ccccn3)nc2C(F)(F)F)c1	0	0	5	6	2	30*
COc1ccc(CCNC(=O)c2cc3c(=O)n4ccccc4nc3n(C3CCCCC3)c2=N)cc1	-2	.	18	.	.	63*
Cc1ccc2nc(NCCCO)nc(-c3ccccc3)c2c1	0	29	20	59	0	30*
S=c1[nH]c2ccccc2o1	0	6	-27	3	-1	-1
O=c1[nH]c(=O)c2ncc(-c3ccc(Cl)cc3)nc2[nH]1	.	54*	-1	85*	0	-1
Cc1n[nH]c(=O)n1-c1ccc(OCc2ccccc2)cc1	0	3	22	-6	-2	-2
O=C(CC(=O)Nc1cccc(F)c1)Nc1cccc(F)c1	0	.	5	.	.	-1
COc1ccc(Cc2nc(-c3ccc(Br)cc3)no2)cc1	0	-3	-76*	1	1	.
CC(C)c1ccc(OCCCN2CCC(C(O)(c3ccccc3)c3ccccc3)CC2)cc1	1	.	.	.	.	.
CCN1C(=O)/C(=C/C=C2/CCCN2C)OC1=S	1	3	14	125*	3	1
CCCCCCc1cc2cc(S(=O)(=O)c3ccc(Cl)cc3)c(=O)oc2cc1O	-3	6	16	81*	-1	166*
COc1ccc2cc(C(N)=O)c(=Nc3ccc(C)cc3)oc2c1	-1	-2	7	-1	8	5
Cc1ccc(C(=O)Oc2cccnc2)cc1[N+](=O)[O-]	0	102*	26	2	0	1
Nc1cc(-c2ccccc2)nn1Cc1ccccc1	0	-1	6	-2	-3	32*
COc1cc(/C=C(\C#N)C(=O)NCc2ccccc2)ccc1OCc1ccc(C(=O)O)cc1	1	-5	25	0	11*	0
CC(C)(C)OC(=O)N1CCC[C@H]1C(=O)NCc1ccc(Cl)cc1Cl	-1	0	10	2	10*	0
O=C(Cc1ccccc1)Nc1ccccc1C(=O)Nc1ccccc1	0	-1	7	3	11*	-1
Cc1ccccc1CSc1nnnn1-c1ccc(C(N)=O)cc1	0	.	11	.	.	2
O=S(=O)(c1ccc(Cl)cc1)N1CCN(C(=S)Nc2ccccc2F)CC1	0	-1	0	5	-2	-1
CC(C)C[C@H](NC(=O)N1CCn2c1nc1ccccc12)C(=O)NCC1CCCO1 (some centres not stated)	0	.	12	.	.	21*
CCOC(=O)c1c(C)[nH]c(C(=O)N/N=C/c2cc([N+](=O)[O-])ccc2O)c1C	-1	.	35	.	.	6
SMILES	KLK7 zymogen act	Runt-CBFb FRET	AI-2 QS modul	Runt-SMMHC FRET	Wee1 stabilizer	RanGTP-Impb inh
COc1cc2c(cc1OC)C1(Nc3c-2c(C)nn3-c2ccccc2)C(=O)Nc2ccccc21 (configuration not stated)	-1	3	.	-3	5	.
N#Cc1cc(NC(=O)c2ccc(F)cc2)c(=O)n2c1[nH]c1ccccc12	.	-3	28	-13	-3	26*
O=C(N/N=C/c1ccc([N+](=O)[O-])o1)c1ccc2c(c1)OCO2	0	.	-101*	.	.	-2
CC(C)(C)c1csc(NC(=O)c2cccs2)n1	1	-2	1	0	2	?
CCN1N=C(c2ccccc2)Cn2c1nc1ccccc12	-5	2	5	-6	0	9
O=C(COC(=O)c1ccccc1Br)NCC1CCCCC1	0	.	.	.	.	.
NS(=O)(=O)c1cccc(NC(=O)COC(=O)c2cc(Cl)ccc2[N+](=O)[O-])c1	1	-1	-79*	0	1	-1
c1ccc2[nH]c(SCc3cn4ccccc4n3)nc2c1	0	0	-11	1	0	?
O=C1c2ccccc2C(=O)N1OS(=O)(=O)c1ccccc1	.	3	19	-1	2	-5
CCCN(CC(=O)Nc1ccccc1OC)C(=O)c1ccc(=O)[nH]c1	0	.	9	.	.	1
CCOC(=O)C1(Cc2cccc(OC)c2)CCN(Cc2cnc(C)s2)CC1	0	2	21	-1	1	45*
COC(=O)c1cccc(/C=N/NC(N)=S)c1O	-123	39	-57	84*	-1	42*
CCN(CC)C(=O)c1ccc(Nc2nnc(-c3ccc(O)cc3)c3ccccc23)cc1	6	.	20	.	.	4
COc1ccc(/C(N)=N/OC(=O)COc2ccccc2Cl)cc1	0	2	22	-2	1	1
CN1CCC2(CC1)C1CN(C)CC=C1C(C#N)=C(N)C2(C#N)C#N (configuration not stated)	-7	71*!	25	75*	5	43*
NC(=O)c1ccccc1N=Cc1ccccn1	3	-1	21	4	1	-2
Cc1nc2ccccc2c(=O)n1CCCN1CCOCC1	0	0	.	-1	0	0
CCCC(C)c1nnc(NC(=O)CN2C(=O)c3ccccc3C2=O)s1 (configuration not stated)	0	17	-88*	5	-2	0
Cc1ccc(S(=O)(=O)Nc2cccc(Cl)c2)cc1NC(=O)c1cccnc1	0	-1	14	1	6	62*
CC1CCCCN1CCCNc1ccc(C(CC(N)=O)NC(=O)Cc2cccc3ccccc23)cc1[N+](=O)[O-] (configuration not stated)	0	.	43	.	.	30*

High-throughput results: PubChem BioAssay, several laboratories
